Compound activity: PubChem, several laboratories
zVAD death inh – blocks zVAD induced death of L929 cells | L929 zVAD necroptosis rescue, ATP luminescence, 24 h; with zVAD 60 µM | viability rescue, % at 10 µM | 0.38% of 220,000 active;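 active = activation, scaled between plate controls, above about 75%, limit read from the data; inactive = activation under that limit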
TNF necrop inh – TNF-alpha cell death inhibition in Jurkat FADD-/- cells | Jurkat FADD-/- TNF necroptosis rescue, ATP luminescence, 24 h; 0 = TNF only, 100 = no-TNF cells | activation (protection from cell death), % at 10 µM | 0.068% of 220,000 active | AID 463075;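 active = activation, meaning protection from cell death, of at least 50% relative to plate controls; inactive = activation below 50%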;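 also: necroptosis triggered by 40 ng/mL TNF-alpha added together with compound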
Pf gametocyte – kills late stage P. falciparum gametocytes | P. falciparum stage V gametocytes, ATP luminescence, 24 h | inhibition, % at 10.9 µM | 0.065% of 150,000 active;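 active = inhibition above the mean plus 3 SD of compounds within the control limits, set per campaign, cut at about 38% in these data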
Mdm2 ligase inh – inhibitors of human Mdm2 E3 ubiquitin ligase; Q00987; cell-based MDM2 ubiquitination luciferase reporter, 2 h; 0 = plate control, 100 = twice control, blank-subtracted; signal enhancement, % at 5 µM; 0.11% of 210,000 active; AID 1230;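 active = signal enhancement of 30% or more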;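 also: luminescence tracks abundance of the self-degrading MDM2-luciferase fusion protein; higher signal means inhibition of MDM2 E3 ligase activity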
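Assay system: stable mammalian line carrying autodegrading MDM2–luciferase fusion reporter; Input: 2000 cells in each well; Compound dosing: single-point 5 µM; Schedule: 2 h compound exposure at 37 °C; Signal: SteadyLite luciferase luminescence after 15 min room-temperature reagent incubation; Evaluation: % luminescence enhancement versus blank-corrected plate control mean; Benchmarks: plate controls and plate blanks.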
Rad51 HR inh – Rad51 (human) homologous recombination inhibition; inhibition, % at 10 µM; hRad51 DNA strand exchange, fluorescence dequenching; 0.085% of 200,000 active;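 active = inhibition above 40% at the single screening dose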
Target sequence (Q06609 whole entry, looked up): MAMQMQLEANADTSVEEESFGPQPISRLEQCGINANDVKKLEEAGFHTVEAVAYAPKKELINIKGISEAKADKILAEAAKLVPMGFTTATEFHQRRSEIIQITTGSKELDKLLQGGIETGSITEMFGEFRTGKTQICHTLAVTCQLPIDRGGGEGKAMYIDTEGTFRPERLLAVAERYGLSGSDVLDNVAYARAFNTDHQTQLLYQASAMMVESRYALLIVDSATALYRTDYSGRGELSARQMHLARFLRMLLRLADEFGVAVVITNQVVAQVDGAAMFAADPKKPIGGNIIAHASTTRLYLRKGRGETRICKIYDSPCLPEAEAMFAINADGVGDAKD
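System: human Rad51 nucleoprotein filaments preassembled on unlabelled ssDNA. Reagent: labelled 47-mer dsDNA for strand exchange. Schedule: 30-min compound preincubation and 15-min exchange, both room temperature. Measured by: FRET fluorescence dequenching, excitation 485 nm, emission 520 nm. Read-out: Fluorescence-based percent inhibition, control- and blank-normalised. Benchmarks: plate controls and plate blanks.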
Of the large screens only hits and unclear results are named; the others gave an inactive call. Only some compounds are listed: those with a hit (about 0.58% of all), similar ones and a draw of the others.

COC(=O)c1cc2n(n1)CCN(Cc1ccccc1Cl)C2=O	none (no result: Rad51 HR inh)
CCOC(=O)/C=C/C(=O)Nc1ccccc1-c1ccccc1NC(=O)/C=C/C(=O)OCC	Mdm2 ligase inh 38.8 (no result: Pf gametocyte)
O=C(Cc1ccccc1)NCCS(=O)c1ccc(Cl)cc1 (stereo not given)	none
CN(CC(=O)Nc1ccc(Cl)c(C(F)(F)F)c1)C(=O)/C=C/c1ccco1	Pf gametocyte 57.0
Cc1ccc(NC(=O)CSCc2ccc(F)cc2)cc1	TNF necrop inh 53
CNC(=O)CSc1nnc(-c2ccccc2F)n1CCc1ccccc1	none
CN1CCCC(OC(=O)c2ccc(C(C)(C)C)cc2)C1 (stereo not given)	none (no result: zVAD death inh, TNF necrop inh, Mdm2 ligase inh, Rad51 HR inh)
COc1ccc(Nc2nc(OC)nc(N3CCOCC3)n2)cc1	none
CC(Nc1nc(-c2ccc3c(c2)NC(=O)CO3)cs1)c1ccccc1 (stereo not given)	TNF necrop inh 82.6
N#CCc1nc2ccc(S(=O)(=O)N3CCOCC3)cc2s1	none
O=C(Nc1ccc(-c2nc3ccccc3o2)cc1)c1ccc2c(c1)OCO2	Rad51 HR inh 87 (no result: Pf gametocyte)
COc1ccc(OCC(=O)Nc2ccc3oc(-c4ccncc4)nc3c2)cc1	none
O=C(CSc1nnc(-c2ccc(Br)cc2)o1)N1CCN(C(=O)c2ccco2)CC1	none
Cc1nnc(NC(=O)C2COc3ccccc3O2)s1 (stereo not given)	none (no result: Pf gametocyte)
COC(=O)CCC(=O)OC1(C)C(=O)C2=CN(C3CC3)C(c3ccc(OC)cc3)=CC2=C(Br)C1=O (stereo not given)	Rad51 HR inh 52.4 (no result: zVAD death inh, TNF necrop inh, Mdm2 ligase inh)
O=C(Nc1cccc2cccnc12)c1ccc(Br)o1	zVAD death inh 76 (no result: Pf gametocyte, Rad51 HR inh)
NC(=NC(=O)c1ccccc1)N1N=CCC1c1ccccc1 (stereo not given)	none
O=C(Nc1cccc2ccccc12)N1N=CCC1c1ccccc1 (stereo not given)	TNF necrop inh 64
Cc1ccc2oc(-c3ccc(NC(=O)c4ccc5c(c4)OCO5)cc3)nc2c1	none
c1ccc(CSc2nnc(-c3ccco3)o2)cc1	TNF necrop inh 52
O=[N+]([O-])C1=CC=C2C(=NC3(CCCCC3)N2O)C1=NCCc1ccccc1	Mdm2 ligase inh 31
c1ccc2c(c1)Nc1nccnc1S2	zVAD death inh 85.5 (no result: Rad51 HR inh)
Cc1nc2scc(-c3cccs3)c2c(=O)n1CC(=O)O	Rad51 HR inh 115
CCOC(=O)C1(Cc2cccc(OC)c2)CCN(CC2CC=CCC2)CC1 (stereo not given)	none (no result: Pf gametocyte)
C#CCCc1cocc1/C=[N+](\[O-])c1ccc(C(=O)OCC)cc1	none (no result: zVAD death inh, TNF necrop inh, Mdm2 ligase inh, Rad51 HR inh)
Cc1noc(C)c1COc1ccc(C(=O)NCc2ccccn2)cc1	Mdm2 ligase inh 68 (no result: Pf gametocyte)
O=C(Cc1ccc(Cl)cc1)NCCS(=O)c1ccc(Cl)cc1 (stereo not given)	Rad51 HR inh 130.4
Oc1ccc2ccccc2c1Br	Rad51 HR inh 43 (no result: Pf gametocyte)
COc1ccc(-c2nc3cc(NC(=O)Cc4ccc(OC)c(OC)c4)ccc3o2)cc1	zVAD death inh 89
Oc1ccccc1Cc1c(O)ccc2ccccc12	none (no result: zVAD death inh, TNF necrop inh, Mdm2 ligase inh, Rad51 HR inh)
O=C1/C(=C/c2cccnc2)CCC/C1=C\c1cccnc1	Mdm2 ligase inh 36
C=CCSc1nc2ccccc2n1C(=O)/C=C/c1ccc(OC)c(OC)c1	none (no result: Pf gametocyte)
CCOC(=O)/C=C/C(=O)Nc1cccc([N+](=O)[O-])c1	none (no result: Pf gametocyte)
CCCCNc1n[n+](C)c(-c2cccc(C)c2)s1	Mdm2 ligase inh 35 (no result: Pf gametocyte, Rad51 HR inh)
CC(NC(=O)CCc1nnc(CCCc2ccccc2)o1)c1ccccc1 (stereo not given)	Pf gametocyte 50
COc1ccc(C(=O)c2ccc(N3CCOCC3)c([N+](=O)[O-])c2)cc1	none (no result: Pf gametocyte)
c1ccc(-c2nnc3sc(-c4ccncc4)nn23)cc1	Pf gametocyte 52.0
C[C@]12CCC[C@H](O1)c1c(cc3c(c1O)C(=O)c1c(O)cc(O)cc1C3=O)O2	none (no result: zVAD death inh, TNF necrop inh, Pf gametocyte, Mdm2 ligase inh)
Cc1cc(C)cc(NC(=O)c2ccc(CSc3nnnn3C)cc2)c1	none (no result: Pf gametocyte)
Cc1nn(-c2nc3ccccc3[nH]2)c(=O)c2ccccc12	Pf gametocyte 61
CCOC(=O)C1CCCN(S(=O)(=O)c2ccc(OC)cc2)C1 (stereo not given)	Rad51 HR inh 46 (no result: Pf gametocyte)
COc1ccc2[nH]c3c(C)c4ccncc4c(C)c3c2c1	Rad51 HR inh 47.5 (no result: Pf gametocyte)
OCC1(Cc2ccccc2)CCN(Cc2cnc(-c3cccc4ccccc34)nc2)CC1	none (no result: Pf gametocyte)
Nc1cccc2c1C(=O)N(C(=O)/C=C/c1cccc(Br)c1)C2=O	Mdm2 ligase inh 35
COc1ccc(NC(=O)c2ccc(-c3nn(C)c(=O)c4ccccc34)cc2)cc1	none
COc1cc(/C=N/NC2=NCCCCC2)ccc1O	none (no result: Rad51 HR inh)
CC1(C)CC(N=c2cc(-c3ccccc3)oc3ccc(Cl)cc23)CC(C)(C)N1	Rad51 HR inh 53
CN(C)c1ccc(C(c2ccc(N(C)C)cc2)c2ccc([N+](=O)[O-])cc2)cc1	none
S=C(Nc1ccccc1)N1N=CCC1c1ccccc1 (stereo not given)	TNF necrop inh 91
COc1ccc(Nc2nnc(-c3ccc(N4CCOCC4)c([N+](=O)[O-])c3)c3ccccc23)cc1	zVAD death inh 81.6 (no result: Pf gametocyte)
C=CCN(CC=C)CCOc1cc(C)ccc1[N+](=O)[O-]	Rad51 HR inh 41.5
CC(C)c1ccc(OCc2cccc(C(=O)N/N=C/c3cccnc3)c2)cc1	Mdm2 ligase inh 33.5 (no result: zVAD death inh)
CCOC(=O)[C@@H](C)N(C(=O)OC(C)(C)C)S(=O)(=O)N(Cc1ccccc1)[C@H](C(=O)OC)C(C)C	none (no result: zVAD death inh, TNF necrop inh, Mdm2 ligase inh, Rad51 HR inh)
Clc1ccc(-c2nn3c(-c4ccccc4)nnc3s2)cc1	none
COc1ccc(C)c2sc(N(CCCN(C)C)C(=O)c3ccc(S(=O)(=O)N(C)C)cc3)nc12	Rad51 HR inh 47.4
COc1ccc(OC)c(NC(=O)c2ccccc2NS(=O)(=O)c2cccc3cccnc23)c1	Rad51 HR inh 55.5 (no result: Pf gametocyte)
C=CCNC(=O)/C(=C\c1ccc(Br)cc1)NC(=O)c1ccccc1OC	none
C=C1C(=O)[C@@]23[C@H](O)C[C@@H]4C(C)(C)CC[C@H](O)[C@]4(C)[C@@H]2C[C@H](O)[C@@H]1[C@H]3O	none (no result: Pf gametocyte, Mdm2 ligase inh)
Cc1ccc(-n2c(Cl)c(Cl)nc(Cl)c2=O)cc1	none (no result: Pf gametocyte)
O=C(Nc1ncc(Cc2ccccc2)s1)c1cccs1	zVAD death inh 83.2
CN1CCN(C(=O)/C(C#N)=C/c2ccc(OC(F)F)cc2)CC1	Rad51 HR inh 44 (no result: Mdm2 ligase inh)
CCOc1ccccc1NC(=O)Nc1ccc(Br)cn1	none (no result: Rad51 HR inh)
Cc1cc(NC(=O)c2noc3c2CCCC3)nn1Cc1ccc(Cl)cc1	zVAD death inh 82 (no result: Pf gametocyte)
COC(=O)CSc1nnnn1-c1ccccc1	none
Cc1cc([N+](=O)[O-])nn1Cn1nc([N+](=O)[O-])cc1C	none
COc1ccc2nc(NC(=O)CCN3C(=O)c4ccccc4C3=O)sc2c1	none (no result: Pf gametocyte)
COc1cc(/C=N/Nc2nc(N3CCCC3)nc(N3CCCC3)n2)ccc1OCc1ccccc1F	none (no result: Rad51 HR inh)
CCN(CCC(=O)Nc1cc(OC)ccc1OC)Cc1ccccc1	none (no result: zVAD death inh, TNF necrop inh, Mdm2 ligase inh, Rad51 HR inh)
COc1ccccc1N(CC(=O)N1CCOCC1)S(C)(=O)=O	none (no result: zVAD death inh, TNF necrop inh, Mdm2 ligase inh, Rad51 HR inh)
